Data reported in ChEMBL document CHEMBL3779860, “A Designed Tryptophan- and Lysine/Arginine-Rich Antimicrobial Peptide with Therapeutic Potential for Clinical Antibiotic-Resistant Candida albicans Vaginitis” (J Med Chem, 2016).
In brackets after ≈: the same amount, converted by molar mass. Activity calls are given as the source filed them. The calls are words filed in the database; no cut-off is given here.

Legend:
Escherichia coli = assay: Antimicrobial activity against Escherichia coli ATCC 25922 assessed as inhibition of […] growth after 16 hrs by broth dilution method; format: functional; conditions: ATCC 25922, 16 h
Procedure, shortened: (§1)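 Broth dilution in LB broth; 100 µL of 2 × 10^5 CFU/mL bacterial suspension plus 10 µL sample (stock series in 0.9% NaCl) in 90 µL broth, 37°C for 16 h. Growth read as A600; MIC is the lowest concentration completely inhibiting growth. Mean of three independent experiments run in duplicate.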

Staphylococcus aureus = assay: Antimicrobial activity against Staphylococcus aureus ATCC 2592 assessed as inhibition of […] growth after 16 hrs by broth dilution method; format: functional; conditions: ATCC 2592, 16 h; procedure, shortened: as §1
Bacillus subtilis = assay: Antimicrobial activity against Bacillus subtilis assessed as inhibition of […] growth after 16 hrs by broth dilution method; format: functional; procedure, shortened: as §1
Mus musculus [1] = assay: Antiinflammatory activity in antibiotic resistant Candida albicans clinical isolate 08030809 induced mouse vaginitis model assessed as reduction in IL-10 secretion in vaginal tissue at 10 mg/ml administered as intravaginal instillation measured on day 10 by ELISA; format: functional, organism-based; conditions: Vagina
Procedure, shortened: (§2)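 Same estradiol-primed mouse model, infected intravaginally with C. albicans 08030809 and treated by intravaginal instillation (20 µL/mouse). Vaginal canals excised on day 10 of treatment and homogenised in 0.9% NaCl. Supernatant taken after 2,000 g for 15 min. TNF-α, IL-6, IL-1β and IL-10 measured by ELISA. Mean ± SE of three independent experiments; unpaired t-test versus vehicle.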

Candida albicans [2] = assay: Antimicrobial activity against antibiotic resistant Candida albicans clinical isolate 08030809 assessed as clone count at 10 mg/ml after 24 hrs by colony counting assay (Rvb > 10^5 CFU); format: functional
Mus musculus [3] = assay: (§3) Antiinflammatory activity in antibiotic resistant Candida albicans clinical isolate 08030809 induced mouse vaginitis model assessed as microabscess number in vaginal tissue at 200 ug administered as intravaginal instillation measured on day 6 by hematoxylin-eosin staining based microscopic method (reference value: 61); format: functional, Vagina
Procedure, shortened: (§4)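 Mice given weekly subcutaneous estradiol valerate (0.5 mg in 0.1 mL vegetable oil) 72 h before infection. Infected intravaginally with 20 µL of 10^7 CFU/mL C. albicans 08030809. Intravaginal instillation of 20 µL daily for 16 days. Vaginal canals excised after lavage, formalin-fixed, paraffin-embedded, HE-stained. Microabscesses counted per high-power field over 6 fields per section, three independent experiments.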

Mus musculus [4] = assay: Antiinflammatory activity in antibiotic resistant Candida albicans clinical isolate 08030809 induced mouse vaginitis model assessed as reduction in TNF-alpha secretion in vaginal tissue at 10 mg/ml administered as intravaginal instillation measured on day 10 by ELISA; format: functional, organism-based; conditions: Vagina; procedure, shortened: as §2
Candida albicans [5] = assay: Effect on cell membrane integrity in antibiotic resistant Candida albicans clinical isolate 08030809 at 20 ug/ml measured every 2 mins upto 20 mins by SYTOX green nucleic acid staining-based fluorescence assay; format: functional, organism-based
Procedure, shortened: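 Exponential-phase C. albicans 08030809 was washed and resuspended at 10^6 CFU/mL in 10 mM PBS pH 7.4. Cells were loaded with 0.1 µM (final) SYTOX Green for 15 min at 37°C with shaking, then test samples were added. Fluorescence (ex 488/em 530 nm) was recorded every 2 min as RFU. Mean ± SE of five independent experiments.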

Candida albicans [6] = assay: Antimicrobial activity against antibiotic resistant Candida albicans clinical isolate 08030809 assessed as clone count at 10 mg/ml after 1 min by colony counting assay (reference value: 62 +/- 7 CFU); format: functional
Candida albicans [7] = assay: Antimicrobial activity against antibiotic resistant Candida albicans clinical isolate 08030809 assessed as clone count at 10 mg/ml after 3 hrs by colony counting assay (reference value: 3687 +/- 543 CFU); format: functional
Candida albicans [8] = assay: Antimicrobial activity against antibiotic resistant Candida albicans clinical isolate 08030809 assessed as clone count at 10 mg/ml after 30 mins by colony counting assay (reference value: 156 +/- 16 CFU); format: functional
Mus musculus [9] = assay: as §3, with “after 16 days” for “on day 6”; format: functional, Vagina; procedure, shortened: as §4
Mus musculus [10] = assay: Antiinflammatory activity in antibiotic resistant Candida albicans clinical isolate 08030809 induced mouse vaginitis model assessed as reduction in IL-6 secretion in vaginal tissue at 10 mg/ml administered as intravaginal instillation measured on day 10 by ELISA; format: functional, organism-based; conditions: Vagina; procedure, shortened: as §2
Mus musculus [11] = assay: Antiinflammatory activity in antibiotic resistant Candida albicans clinical isolate 08030809 induced mouse vaginitis model assessed as reduction in IL-1beta secretion in vaginal tissue at 10 mg/ml administered as intravaginal instillation measured on day 10 by ELISA; format: functional, organism-based; conditions: Vagina; procedure, shortened: as §2
Candida albicans [12] = assay: Antimicrobial activity against antibiotic resistant Candida albicans clinical isolate 08030809 assessed as clone count at 10 mg/ml after 10 mins by colony counting assay (reference value: 102 +/- 11 CFU); format: functional
Candida albicans [13] = assay: Antimicrobial activity against antibiotic resistant Candida albicans clinical isolate 08030809 assessed as clone count at 10 mg/ml after 6 hrs by colony counting assay (reference value: 14536 +/- 2467 CFU); format: functional
Candida albicans [14] = assay: Antimicrobial activity against antibiotic resistant Candida albicans clinical isolate 08030809 assessed as clone count at 10 mg/ml after 12 hrs by colony counting assay (reference value: 54153 +/- 8769 CFU); format: functional
Candida albicans [15] = assay: Antimicrobial activity against antibiotic resistant Candida albicans clinical isolate 08030809 in mouse vaginitis model assessed as colony count in lavage liquid of vagina at 10 mg/ml administered as intravaginal instillation measured on day 16; format: functional
Candida albicans [16] = assay: Antimicrobial activity against antibiotic resistant Candida albicans clinical isolate 08030809 in mouse vaginitis model assessed as decrease in colony count in lavage liquid of vagina at 10 mg/ml administered as intravaginal instillation measured on day 16; format: functional; conditions: isolate 08030809, Vagina, topical, 384 h
Candida albicans [17] = assay: Antimicrobial activity against antibiotic resistant Candida albicans clinical isolate 08030809 assessed as clone count at 10 mg/ml after 1 hr by colony counting assay (reference value: 228 +/- 23 CFU); format: functional
Candida albicans [18] = assay: Antimicrobial activity against Candida albicans ATCC 2002 assessed as inhibition of yeast growth after 16 hrs by broth dilution method; format: functional; conditions: ATCC 2002, 16 h
Procedure, shortened: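 Broth microdilution in Sabouraud liquid medium. Samples are stocks in 0.9% NaCl, 10 µL added to 90 µL broth plus 100 µL of 2 × 10^5 CFU/mL yeast suspension. Incubated 16 h at 28°C, growth read by A600. MIC is the lowest concentration completely inhibiting growth; mean of three independent experiments.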

[19] = Hemolytic activity in human RBC after 30 mins; format: ADME, cell-based, Erythrocyte; conditions: for HC10: erythrocyte, 0.5 h; for HC50 at 0.5 h: red blood cells
Procedure, shortened: (§5)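 Serial dilutions were incubated with human erythrocytes for 30 min at 37°C. Supernatant absorbance was read at 540 nm after centrifugation. Hemolysis is expressed as % of the 1% Triton X-100 lysis value, pooled from three independent experiments. The highest concentration tested was 320 µg/mL.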

[20] = Induction of hemolysis in human RBC at 320 ug/mL after 30 mins; format: cell-based, Erythrocyte; conditions: red blood cells, read-out: Activity; procedure, shortened: as §5

Row | Compound | MIC (Escherichia coli) | MIC (Staphylococcus aureus) | MIC (Bacillus subtilis) | MIC (Candida albicans [18]) | HC10 [19] | HC50 at 0.5 h [19] | hemolysis at 0.5 h, 320 ug/mL [20] | further results
1 | CC1(C)S[C@@H]2[C@H](NC(=O)[C@H](N)c3ccccc3)C(=O)N2[C@H]1C(=O)O [AMPICILLIN] | 18.7 µg/mL (≈ 53.5 µM) | 0.15 µg/mL (≈ 0.429 µM) | 0.02 µg/mL (≈ 0.0572 µM) |  |  |  |  | 
2 | Clc1ccccc1C(c1ccccc1)(c1ccccc1)n1ccnc1 [CLOTRIMAZOLE] |  |  |  |  |  |  |  | Activity (Mus musculus [1]): inactive; Activity (Candida albicans [2]): 57425 CFU; Activity (Mus musculus [3]): 18; Activity (Mus musculus [4]): inactive; Activity (Candida albicans [5]): inactive; Activity (Candida albicans [6]): 42 CFU; Activity (Candida albicans [7]): 533 CFU; Activity (Candida albicans [8]): 106 CFU; Activity (Mus musculus [9]): 10; Activity (Mus musculus [10]): inactive; Activity (Mus musculus [11]): inactive; Activity (Candida albicans [12]): 64 CFU; Activity (Candida albicans [13]): 2674 CFU; Activity (Candida albicans [14]): 15789 CFU; Activity (Candida albicans [15]): 1.2 ×10⁴ CFU/ml; inhibition in vivo at 10000 µg/mL (Candida albicans [16]): 38%; Activity (Candida albicans [17]): 178 CFU
3 | OC(Cn1cncn1)(Cn1cncn1)c1ccc(F)cc1F [FLUCONAZOLE] |  |  |  | 18.7 µg/mL (≈ 61.1 µM) |  |  |  | 
4 | H-KFFRKLKKSVKKRAKEFFKKPRVIGVSIPF-OH | 2.34 µg/mL | > 100 µg/mL | 9.38 µg/mL | 4.7 µg/mL | > 320 µg/mL | > 320 µg/mL | 7.4% | 
5 | H-VKRFKKFFRKFKKSV-NH2 [listing 1 of 2 here] |  |  |  |  | > 320 µg/mL | > 320 µg/mL | 7.5% | 
6 | H-VKRFKKFFRKFKKSV-NH2 [listing 2 of 2 here] | 37.5 µg/mL | > 100 µg/mL | > 100 µg/mL | 9.38 µg/mL |  |  |  | 
7 | H-VKRFKKFFRKLKKSV-NH2 | 18.8 µg/mL | > 100 µg/mL | 75 µg/mL | 18.8 µg/mL | > 320 µg/mL | > 320 µg/mL | 9.7% | 
8 | H-VKRWKKFWRKWKKWW-NH2 [listing 1 of 2 here] |  |  |  |  | 51.7 µg/mL | > 320 µg/mL | 27.6% | 
9 | H-VKRWKKFWRKWKKWW-NH2 [listing 2 of 2 here] | 18.8 µg/mL | 4.69 µg/mL | 4.69 µg/mL | 2.34 µg/mL |  |  |  | 
10 | H-VKRWKKWWRKLKKSV-NH2 | 18.8 µg/mL | > 100 µg/mL | > 100 µg/mL | 9.38 µg/mL | > 320 µg/mL | > 320 µg/mL | 8.7% | 
11 | H-VKWRWKKWRWKWKWKV-NH2 [listing 1 of 2 here] |  |  |  |  | 178.3 µg/mL | > 320 µg/mL | 17.6% | 
12 | H-VKWRWKKWRWKWKWKV-NH2 [listing 2 of 2 here] | > 100 µg/mL | > 100 µg/mL | > 100 µg/mL | > 100 µg/mL |  |  |  | 
13 | H-VKWRWKWKWRWKWKWKV-NH2 | > 100 µg/mL | > 100 µg/mL | > 100 µg/mL | > 100 µg/mL | 62.8 µg/mL | > 320 µg/mL | 30.8% | 
